The text below walks through data of ChEMBL document CHEMBL4138205, “Oxazole-Containing Diterpenoids from Cell Cultures of Salvia miltiorrhiza and Their Anti-HIV-1 Activities” (J Nat Prod, 2017).

The inhibition is how much of the control response was suppressed. By IC50 is commonly meant the concentration that inhibits the measured activity by half.

The structures appear in SMILES notation. Active and inactive are the calls of the source. The calls are words filed in the database; no cut-off is given here. Some results are limits rather than exact numbers.

For data set [1], the system named is Human immunodeficiency virus 1. The data set is described as follows: Antiviral activity against HIV1 pNL4-3 infected in HEK293 cells assessed as reduction in viral transcription by measuring decrease in luciferase activity at 1 uM after 20 hrs by luciferase reporter gene assay. It counts as functional, organism-based. The method in brief: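 HEK 293T cells transiently transfected with the pNL4-3.luc.R−E− HIV-1 reporter plasmid (luciferase gene) for 4 h. The test compound was then added at 0.001−1 μM final and incubated for an additional 20 h. Luciferase activity was read 24 h post-transfection as a measure of viral gene expression; n = 2.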
(In general: In a reporter assay the amount or activity of a reporter protein is the signal.)

The subject of data set [2] is Human immunodeficiency virus 1. As to the kind of experiment: Antiviral activity against wild-type VSV-G pseudotyped HIV1 infected in HEK293 cells assessed as time of 50% failure at 1 uM measured at 48 hrs post infection by luciferase reporter gene assay. It counts as functional. In a few lines:
(§1)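 Time-of-addition: HEK 293T infected with VSV-G/HIV-1, then compounds added at successive time points after infection (test compound final 0.1 μM; AZT, EFV, RAL final 1 μM); lysate luciferase read at 48 h postinfection; infectivity (%) versus untreated control.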

For data set [3], the system named is Human immunodeficiency virus 1. The data set is described as follows: Antiviral activity against wild-type VSV-G pseudotyped HIV1 infected in HEK293 cells at 10 uM pretreated for 15 mins followed by viral infection measured after 48 hrs by luciferase reporter gene assay relative to control. Particulars: Human immunodeficiency virus 1, HEK293. It counts as functional. The method in brief: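 Single-concentration screen: compound at final 10 μM added to HEK 293T cells 15 min before VSV-G/HIV-1 infection; cell lysate luciferase measured 48 h postinfection and infectivity expressed relative to equal-volume DMSO solvent control.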

Another data set relates to Murine leukemia virus. As to the kind of experiment: Antiviral activity against wild-type VSV-G pseudotyped MLV infected in HEK293 cells pretreated for 15 mins followed by viral infection measured after 48 hrs by luciferase reporter gene assay. It counts as functional, organism-based.
Data set [4] relates to Human immunodeficiency virus 1. The data set is described as follows: Antiviral activity against wild-type VSV-G pseudotyped HIV1 infected in HEK293 cells pretreated for 15 mins followed by viral infection measured after 48 hrs by luciferase reporter gene assay. It counts as functional, organism-based. The note with it: Human immunodeficiency virus 1, HEK293.
In another data set the test system is HEK293. As to the kind of experiment: Effect on renilla luciferase expression in HEK293 cells up to 1 uM after 24 hrs by luciferase reporter gene assay. It counts as ADME, cell-based. Particulars: human, hek293, 24 h. In a few lines:
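A plasmid encoding Renilla luciferase (pSV40-Renilla) was transiently transfected into HEK 293T cells for 4 h. Cells were then cultured with the test compound at the indicated concentrations, and Renilla luciferase activity in cell lysates was measured 24 h post-transfection as a control for gene translation; n = 2.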

The test system of data set [5] is Human immunodeficiency virus 1. As to the kind of experiment: Antiviral activity against HIV1 infected in HEK293 cells assessed as inhibition of basal LTR transcription after 48 hrs by dual-luciferase reporter gene assay. It counts as functional, organism-based. The method in brief: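 HEK 293T cotransfected 4 h with 100 ng pLTR-Luc and 2 ng pSV40-Renilla (no Tat), then compound added; firefly and Renilla luciferase in lysates measured 48 h post-transfection by dual-luciferase assay; n = 2.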

Data set [6] relates to Human immunodeficiency virus 1. The data set is described as follows: Antiviral activity against VSV-G pseudotyped HIV1 infected in human MT2 cells pretreated for 15 mins followed by viral infection measured after 48 hrs by luciferase reporter gene assay. It counts as functional, organism-based. The note with it: Human immunodeficiency virus 1, MT2.
For data set [7], the system named is Human immunodeficiency virus 1. As to the kind of experiment: Antiviral activity against HIV1 pNL4-3 infected in HEK293 cells assessed as reduction in viral transcription by measuring decrease in luciferase activity after 20 hrs by luciferase reporter gene assay. It counts as functional, organism-based. The method in brief: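 HEK 293T transiently transfected with pNL4-3.luc.R−E− for 4 h, then treated with compound (0.001−1 μM range; AZT, EFV, RAL 1 μM) for a further 20 h; luciferase activity then measured as read-out of viral gene expression; n = 2.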

The target of data set [8] is T1, Protein Tat (Human immunodeficiency virus type 1 group M subtype B (isolate HXB2)(HIV-1)) (UniProt P04608).
T1 sequence (whole entry): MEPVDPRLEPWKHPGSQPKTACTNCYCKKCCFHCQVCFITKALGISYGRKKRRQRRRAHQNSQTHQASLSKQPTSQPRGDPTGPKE
As to the kind of experiment: Inhibition of HIV1 Tat-mediated LTR transcriptional activity expressed in HEK293 cells after 48 hrs by dual-luciferase reporter gene assay. It counts as cell-based. The note with it: Human immunodeficiency virus 1. The method in brief:
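HEK 293T cotransfected 4 h with 100 ng pLTR-Luc, 70 ng pcDNA3.1-Tat and 2 ng pSV40-Renilla, then cultured with compound; lysate luciferase activities read 48 h post-transfection by dual-luciferase assay; n = 2.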

Data set [9] concerns Human immunodeficiency virus 1. The data set is described as follows: Antiviral activity against HIV1 NL4-3 infected in human MT2 cells measured after 72 hrs post infection by fluorAce beta-galactosidase reporter gene assay. It counts as functional, organism-based. Particulars: Human immunodeficiency virus 1, NL4-3, MT2, 72 h. In a few lines:
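MT-2 cells (RPMI 1640, 10% FBS) in 384-well format infected with HIV-1 NL4-3 carrying a β-galactosidase reporter at MOI 0.01; compounds added in DMSO; β-Gal expression read at 72 h postinfection by FluorAce β-Gal reporter assay; n = 2.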

The subject of data set [10] is Human immunodeficiency virus 1. As to the kind of experiment: Antiviral activity against wild-type VSV-G pseudotyped HIV1 infected in HEK293 cells assessed as time of 50% failure at 0.1 uM measured at 48 hrs post infection by luciferase reporter gene assay. It counts as functional. In a few lines:
as §1

As to `Cc1cn([C@H]2C[C@H](N=[N+]=[N-])[C@@H](CO)O2)c(=O)[nH]c1=O` [ZIDOVUDINE], the outcome in data set [1] was inactive. Moreover, the FT50 in data set [2] amounted to 7.7 h.

Take `Cc1nc2c(o1)c1c(c3ccc4c(c32)CCCC4(C)C)OC[C@@H]1C`: in [3], the inhibition at 10 µM was found to be 18.3%.

Take `Cc1nc2c(o1)c1c(c3ccc4c(C)cccc4c32)OC[C@@H]1C`: the inhibition at 10 µM in data set [3] was determined as 2.82%.

As to `Cc1nc2c(o1)c1c(C)coc1c1ccc3c(C)cccc3c12`, the inhibition at 10 µM in [3] came to 17.4%.

In the case of `Cc1nnc(C(=O)NC(C)(C)c2nc(C(=O)NCc3ccc(F)cc3)c(O)c(=O)n2C)o1` [RALTEGRAVIR], the result in data set [1] was inactive. For the same molecule, the FT50 in [2] is 12 h.

As for `O=C1Nc2ccc(Cl)cc2[C@@](C#CC2CC2)(C(F)(F)F)O1` [EFAVIRENZ], the result in [1] was inactive. Besides, in the data set on Murine leukemia virus, the IC50 was over 10000 nM. In addition, the inhibition at 10 µM in [3] turned out to be 100%. The FT50 in data set [2] amounted to 10.1 h.

`C[C@H]1COc2c1c1ocnc1c1c3c(ccc21)C(C)(C)CCC3`: the inhibition at 10 µM in data set [3] was determined as 18.7%.

`Cc1cccc2c1ccc1c3c(c4oc(Cc5ccccc5)nc4c12)[C@@H](C)CO3`: the IC50 in data set [4] was found to be 1200 nM. Moreover, the inhibition at 10 µM in data set [3] came to 62.1%.

For `Cc1cccc2c1ccc1c3c(c4ocnc4c12)[C@@H](C)CO3`, the Activity entry in the data set on HEK293 was “Non-Toxic”; in data set [7], “Dose-dependent effect”. Besides, the inhibition entry in data set [5] and in [8] was “Dose-dependent effect” each time. The IC50 in data set [4] was found to be 30 nM; in data set [6] it was 30 nM; with Murine leukemia virus it was 150 nM; in [9], 5400 nM. The FT50 result in data set [10] was “<=20 hr”. Also, in [3], the inhibition at 10 µM is 76.7%.

For the molecule `Cc1nc2c3c(c4ccc5c(c4c2o1)CCCC5(C)C)OC[C@@H]3C`, in [3], the inhibition at 10 µM is 11.2%.
